From ChEMBL document CHEMBL2062435, “Synthesis and in vitro antibacterial activity of gemifloxacin derivatives containing a substituted benzyloxime moiety” (2012)

Tests used:
Assay type in all cases: functional
[1] = system: Streptococcus pneumoniae; test: Antimicrobial activity against extended spectrum beta-lactamases-producing Streptococcus pneumoniae 10-1 after 18-24 hrs by two-fold serial dilution method
Outline: (§1)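 Agar-medium twofold serial dilution against Gram-positive and Gram-negative strains; MIC taken as the lowest compound concentration giving complete inhibition of bacterial growth after incubation at 35 °C for 18-24 h.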

[2] = system: Klebsiella pneumoniae; test: Antimicrobial activity against Klebsiella pneumoniae 10-3 after 18-24 hrs by two-fold serial dilution method; outline: as §1
[3] = system: Escherichia coli; test: Antimicrobial activity against Escherichia coli ATCC 25922 after 18-24 hrs by two-fold serial dilution method; outline: as §1
[4] = system: Escherichia coli; test: Antimicrobial activity against Escherichia coli 10-3 after 18-24 hrs by two-fold serial dilution method; outline: as §1
[5] = system: Enterococcus faecalis; test: Antimicrobial activity against Enterococcus faecalis 10-7 after 18-24 hrs by two-fold serial dilution method; outline: as §1
[6] = system: Staphylococcus aureus; test: Antimicrobial activity against extended spectrum beta-lactamases-producing methicillin-sensitive Staphylococcus aureus 10-14 after 18-24 hrs by two-fold serial dilution method; outline: as §1
[7] = system: Klebsiella pneumoniae; test: Antimicrobial activity against extended spectrum beta-lactamases-producing Klebsiella pneumoniae 10-3 after 18-24 hrs by two-fold serial dilution method; outline: as §1
[8] = system: Klebsiella pneumoniae; test: Antimicrobial activity against extended spectrum beta-lactamases-producing Klebsiella pneumoniae 10-1 after 18-24 hrs by two-fold serial dilution method; outline: as §1
[9] = system: Staphylococcus epidermidis; test: Antimicrobial activity against extended spectrum beta-lactamases-producing methicillin-sensitive Staphylococcus epidermidis 10-15 after 18-24 hrs by two-fold serial dilution method; outline: as §1
[10] = system: Staphylococcus epidermidis; test: Antimicrobial activity against extended spectrum beta-lactamases-producing methicillin-resistant Staphylococcus epidermidis 10-10 after 18-24 hrs by two-fold serial dilution method
Outline: (§2)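 Agar twofold serial dilution MIC against clinical isolates. MIC was taken as the lowest concentration giving complete inhibition of bacterial growth after incubation at 35 °C for 18-24 h.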

[11] = system: Staphylococcus aureus; test: Antimicrobial activity against extended spectrum beta-lactamases-producing methicillin-sensitive Staphylococcus aureus 10-13 after 18-24 hrs by two-fold serial dilution method; outline: as §1
[12] = system: Pseudomonas aeruginosa; test: Antimicrobial activity against extended spectrum beta-lactamases-producing Pseudomonas aeruginosa 10-20 after 18-24 hrs by two-fold serial dilution method; outline: as §1
[13] = system: Pseudomonas aeruginosa; test: Antimicrobial activity against extended spectrum beta-lactamases-producing Pseudomonas aeruginosa 10-18 after 18-24 hrs by two-fold serial dilution method; outline: as §1
[14] = system: Staphylococcus epidermidis; test: Antimicrobial activity against extended spectrum beta-lactamases-producing methicillin-sensitive Staphylococcus epidermidis 10-11 after 18-24 hrs by two-fold serial dilution method; outline: as §1
[15] = system: Pseudomonas aeruginosa; test: Antimicrobial activity against Pseudomonas aeruginosa 10-12 after 18-24 hrs by two-fold serial dilution method; outline: as §1
[16] = system: Escherichia coli; test: Antimicrobial activity against extended spectrum beta-lactamases-producing Escherichia coli 10-3 after 18-24 hrs by two-fold serial dilution method; outline: as §1
[17] = system: Streptococcus pneumoniae; test: Antimicrobial activity against extended spectrum beta-lactamases-producing Streptococcus pneumoniae 10-4 after 18-24 hrs by two-fold serial dilution method; outline: as §1
[18] = system: Pseudomonas aeruginosa; test: Antimicrobial activity against extended spectrum beta-lactamases-producing Pseudomonas aeruginosa 10-9 after 18-24 hrs by two-fold serial dilution method; outline: as §1
[19] = system: Escherichia coli; test: Antimicrobial activity against Escherichia coli 10-1 after 18-24 hrs by two-fold serial dilution method; outline: as §1
[20] = system: Staphylococcus aureus; test: Antimicrobial activity against extended spectrum beta-lactamases-producing methicillin-resistant Staphylococcus aureus 10-11 after 18-24 hrs by two-fold serial dilution method; outline: as §2
[21] = system: Staphylococcus epidermidis; test: Antimicrobial activity against extended spectrum beta-lactamases-producing methicillin-sensitive Staphylococcus epidermidis 10-13 after 18-24 hrs by two-fold serial dilution method; outline: as §1
[22] = system: Staphylococcus aureus; test: Antimicrobial activity against extended spectrum beta-lactamases-producing methicillin-resistant Staphylococcus aureus 10-15 after 18-24 hrs by two-fold serial dilution method; outline: as §2
[23] = system: Escherichia coli; test: Antimicrobial activity against extended spectrum beta-lactamases-producing Escherichia coli 10-4 after 18-24 hrs by two-fold serial dilution method; outline: as §1
[24] = system: Enterococcus faecalis; test: Antimicrobial activity against Enterococcus faecalis 10-5 after 18-24 hrs by two-fold serial dilution method; outline: as §1
[25] = system: Pseudomonas aeruginosa; test: Antimicrobial activity against extended spectrum beta-lactamases-producing Pseudomonas aeruginosa 10-5 after 18-24 hrs by two-fold serial dilution method; outline: as §1
[26] = system: Enterococcus faecalis; test: Antimicrobial activity against Enterococcus faecalis 10-6 after 18-24 hrs by two-fold serial dilution method; outline: as §1
[27] = system: Klebsiella pneumoniae; test: Antimicrobial activity against Klebsiella pneumoniae 10-4 after 18-24 hrs by two-fold serial dilution method; outline: as §1
[28] = system: Klebsiella pneumoniae; test: Antimicrobial activity against extended spectrum beta-lactamases-producing Klebsiella pneumoniae 10-2 after 18-24 hrs by two-fold serial dilution method; outline: as §1
[29] = system: Enterococcus faecium; test: Antimicrobial activity against Enterococcus faecium 10-9 after 18-24 hrs by two-fold serial dilution method; outline: as §1
[30] = system: Escherichia coli; test: Antimicrobial activity against extended spectrum beta-lactamases-producing Escherichia coli 10-2 after 18-24 hrs by two-fold serial dilution method; outline: as §1
[31] = system: Staphylococcus epidermidis; test: Antimicrobial activity against extended spectrum beta-lactamases-producing methicillin-resistant Staphylococcus epidermidis 10-13 after 18-24 hrs by two-fold serial dilution method; outline: as §2
[32] = system: Escherichia coli; test: Antimicrobial activity against Escherichia coli 10-2 after 18-24 hrs by two-fold serial dilution method; outline: as §1
[33] = system: Pseudomonas aeruginosa; test: Antimicrobial activity against extended spectrum beta-lactamases-producing Pseudomonas aeruginosa 10-15 after 18-24 hrs by two-fold serial dilution method; outline: as §1
[34] = system: Klebsiella pneumoniae; test: Antimicrobial activity against Klebsiella pneumoniae 10-2 after 18-24 hrs by two-fold serial dilution method; outline: as §1
[35] = system: Staphylococcus aureus; test: Antimicrobial activity against Staphylococcus aureus ATCC […] after 18-24 hrs by two-fold serial dilution method; outline: as §1
[36] = system: Enterococcus faecium; test: Antimicrobial activity against Enterococcus faecium 10-5 after 18-24 hrs by two-fold serial dilution method; outline: as §1

With `CS(=O)(=O)O.NCC1CN(c2nc3c(cc2F)c(=O)c(C(=O)O)cn3C2CC2)C/C1=N\OCc1ccccc1` (racemic) the MIC [1] was 0.25 µg/mL, the MIC [2] was 2 µg/mL and the MIC [3] was 0.03 µg/mL. For the same compound, the MIC [4] was 8 µg/mL, the MIC [5] was 2 µg/mL and the MIC [6] was 0.03 µg/mL. The MIC [7] was 32 µg/mL, the MIC [8] was 32 µg/mL and the MIC [9] was 8 µg/mL. It also gave an MIC [10] of 1 µg/mL, an MIC [11] of 0.015 µg/mL and an MIC [12] of 2 µg/mL. For the same compound, the MIC [13] was 1 µg/mL, the MIC [14] was 1 µg/mL and the MIC [15] was 4 µg/mL. For the same compound, the MIC [16] was 32 µg/mL, the MIC [17] was 0.06 µg/mL and the MIC [18] was 2 µg/mL. It also gave an MIC [19] of 16 µg/mL, an MIC [20] of 4 µg/mL and an MIC [21] of 0.06 µg/mL. The MIC [22] was 0.5 µg/mL, the MIC [23] was 4 µg/mL and the MIC [24] was 1 µg/mL. For the same compound, the MIC [25] was 8 µg/mL, the MIC [26] was 4 µg/mL and the MIC [27] was 128 µg/mL. The MIC [28] was 64 µg/mL, the MIC [29] was 8 µg/mL and the MIC [30] was 32 µg/mL. The MIC [31] was 1 µg/mL, the MIC [32] was 4 µg/mL and the MIC [33] was 4 µg/mL. For the same compound, the MIC [34] was 32 µg/mL, the MIC [35] was < 0.008 µg/mL and the MIC [36] was 4 µg/mL.
For `COc1ccc(CO/N=C2\CN(c3nc4c(cc3F)c(=O)c(C(=O)O)cn4C3CC3)CC2CN)cc1.CS(=O)(=O)O` (racemic), the MIC [1] was 0.125 µg/mL, the MIC [2] was 4 µg/mL and the MIC [3] was 0.06 µg/mL. For the same compound, the MIC [4] was 8 µg/mL, the MIC [5] was 1 µg/mL and the MIC [6] was 0.03 µg/mL. It also gave an MIC [7] of 128 µg/mL, an MIC [8] of 64 µg/mL and an MIC [9] of 2 µg/mL. For the same compound, the MIC [10] was 0.5 µg/mL, the MIC [11] was 0.015 µg/mL and the MIC [12] was 2 µg/mL. The MIC [13] was 4 µg/mL, the MIC [14] was 0.5 µg/mL and the MIC [15] was 2 µg/mL. It also gave an MIC [16] of 16 µg/mL, an MIC [17] of 0.125 µg/mL and an MIC [18] of 4 µg/mL. It also gave an MIC [19] of 32 µg/mL, an MIC [20] of 1 µg/mL and an MIC [21] of 0.03 µg/mL. The MIC [22] was 0.25 µg/mL, the MIC [23] was 2 µg/mL and the MIC [24] was 0.125 µg/mL. It also gave an MIC [25] of 4 µg/mL, an MIC [26] of 2 µg/mL and an MIC [27] of 128 µg/mL. For the same compound, the MIC [28] was 128 µg/mL, the MIC [29] was 8 µg/mL and the MIC [30] was 128 µg/mL. For the same compound, the MIC [31] was 0.5 µg/mL, the MIC [32] was 2 µg/mL and the MIC [33] was 8 µg/mL. It also gave an MIC [34] of 128 µg/mL, an MIC [35] of 0.015 µg/mL and an MIC [36] of 4 µg/mL.
